This data set has as its system MS2 coat protein. Nature of the data set: apparent Kd, MS2 coat protein; higher = weaker binding; RNA-MaP array; theophylline 2 mM where present. Put shortly: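 In 100 mM Tris-HCl pH 7.5, 80 mM KCl, 4 mM MgCl2, BSA, DTT, yeast tRNA and Tween-20, SNAP-549-labelled MS2 coat protein was titrated from 0.7 or 1.5 nM, doubling to 3 µM, over designs transcribed by stalled E. coli RNA polymerase on Illumina sequencing-chip clusters. This was done first without ligand, then with ligand held constant. After green signal was normalised to red-channel RNA signal and control-cluster median Fmax, the apparent Kd was taken as the median of filtered per-cluster binding-curve fits.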

The mark [1] stands for this setting: designed as: OFF switch for theophylline, no ligand.
Setting [2] is: ligand present: theophylline, designed as: OFF switch for theophylline.
[3] abbreviates: designed as: ON switch for theophylline, no ligand.
The mark [4] stands for this setting: ligand present: theophylline, designed as: ON switch for theophylline.

Broadly, the apparent Kd is the concentration giving half-maximal binding under the conditions of the assay. With “GAGCUGAUGUAGGCCGGAUAUCCGGGAGAUACCAGUACAGAAAUGUACCCUUGGCAGCUCUUUCCUACAUGAGGAUCACCCAUGU”, the “apparent Kd” value under setting [1] is 16.6 nM and the “apparent Kd” value under setting [2] came to 96 nM.

On to “AUAACUGUCAAGGAAGGUGAUCCAGCAGAUACCAGCUAGGAAACUAGCCCUUGGCAGCUGCAACAUGAGGAUCACCCAUGUAAUA”, for which the “apparent Kd” value under setting [1] was found to be 76.8 nM and the “apparent Kd” value under setting [2] came out at 121 nM.

As to “AGCGACAUGCGUGAUACCAGCUACAUGAGGAUCACCCAUGUACGUAGGAAACUACUGUGUAGCCCUUGGCAGCAUAGUGCAUGUC”, the “apparent Kd” value was 12.6 nM under setting [1] and 57.1 nM under setting [2].

In the case of “CUAUAAGUAACUGAUACCAGUGUACUGACAUGAGGAUCACCCAUGUUGGGUUUUGUUGUACACCCUUGGCAGCAGAAUCUUGUAG”, the “apparent Kd” value runs as follows: under setting [1], 62.1 nM; under setting [2], 85 nM.

In the case of “GGGUGCGGGAUAGAUACCAGUGCCUUAAAAUAGGCACAUGAGGAUCACCCAUGUACCGGGCGCCCUUGGCAGCUAGUACCAUCCA”, the “apparent Kd” value came to 127 nM under setting [3] and 181 nM under setting [4].

In the case of “CGUGUCGUAACUGAUACCAGUGUACUGACAUGAGGAUCACCCAUGUUGGGUUUUGUUGUACACCCUUGGCAGCAGAAUCGAUACG”, the “apparent Kd” value stood at 76.9 nM under setting [1] and 119 nM under setting [2].

Regarding “ACACGAGGAUCACCCGUGUCAUGUGGUGAUACCAGUUUACAUGAGAACCCUUGGCAGCAUAACAACAUGAGGAUCACCCAUGUCA”, the “apparent Kd” value came to 32.3 nM under setting [3] and 41.7 nM under setting [4].

On to “GCAUGUGGAGUCUUACUAGAGAGGACAGAUACCAGUAAGAUGUGAUACCCUUGGCAGCUGCGAUUUACAUGAGGAUCACCCAUGU”, for which the “apparent Kd” value runs as follows: under setting [1], 21.5 nM; under setting [2], 24.2 nM.

With “UGUAACAUGAGGAUCACCCAUGUGAGUGAUACCAGAUAAGUAGUAGUCCCUUGGCAGCAUAUUGGGCGAGUGUAUAGUCUAUGCG”, the “apparent Kd” value is, setting by setting: under setting [3], 146 nM; under setting [4], 193 nM.

“UGCACCAUAAUCAUGUUGGUGCUAGGUGAUACCAGCAUCGAAAGAUGCCCUUGGCAGCACCAACAUGAGGAUCACCCAUGUAAUA”: the “apparent Kd” value under setting [3] is 130 nM and the “apparent Kd” value under setting [4] turned out to be 99.8 nM.

On to “ACAUGAGGAUCACCCAUGUGCCGUCUUGAUACCAGACGCGAAGUAGUCCCUUGGCAGCAAAUACGUGAGGGUCGCGCAUGUGUAA”, for which the “apparent Kd” value amounted to 24.1 nM under setting [1] and 34.7 nM under setting [2].

For “GGUUUCGCGGGCGAUACCAGCUUGAUCGUACUGGCCUGGUACAUGAGGAUCACCCAUGUAAGCCCUUGGCAGCGCGCGCGAGACC”, the “apparent Kd” value under setting [1] is 11.3 nM and the “apparent Kd” value under setting [2] amounted to 24.7 nM.

On to “GAUGAUAUUGCAGAUACCAGACACAUGAGGAUCACCCAUGUCUCUGAGAUGAAGGAUCGUGUCCCUUGGCAGCUGCGAUAUCAUC”, for which the “apparent Kd” value worked out at 32.7 nM under setting [1] and 338 nM under setting [2].

Turning to “AAACGUUGCUGCGAUACCAGACAUGAGGAUCACCCAUGUACCAAGGUACGAAUAUAACAUGUCCCUUGGCAGCGCAGCAACGAAA”, the “apparent Kd” value reads like this: under setting [1], 12.6 nM; under setting [2], 279 nM.

For “AUUAUCAUGGUCAUAUAUAUAUCGUCAGAUACCAGACUAGAUAUAGUCCCUUGGCAGCUGUUACAUGAGGAUCACCCAUGUUAUA”, the “apparent Kd” value by setting is: under setting [1], 138 nM; under setting [2], 47.8 nM.

Take “UGAUCCUGCAGGGAUACCAGCGCCGCUUGAUAACUGUGCACAUGAGGAUCACCCAUGUAGCGCCCUUGGCAGCCCAGCUAGAGGG”: the “apparent Kd” value is, setting by setting: under setting [3], 25.4 nM; under setting [4], 23 nM.

Take “AGAUUAAAGAGUGAUACCAGACUACAUGAGGAUCACCCAUGUUACAUUUGAGUAGCUUUAGUCCCUUGGCAGCACUUUAUGUACA”: the “apparent Kd” value by setting is: under setting [1], 45.5 nM; under setting [2], 17.6 nM.

On to “GAUGAACUAUUUGAUACCAGACAACAUGAGGAUCACCCAUGUGCGCGUCGUCCUCUGCCUGUCCCUUGGCAGCGGAUAGUUUAUC”, for which the “apparent Kd” value is 59.5 nM under setting [1] and 89.9 nM under setting [2].

Take “ACGACAUGAGGAUCACCCAUGUAAGGUGAUACCAGACGAAGUAAUGUCCCUUGGCAGCACACGCAUAGUUGCGAUUAUUGUACGA”: the “apparent Kd” value is, setting by setting: under setting [3], 533 nM; under setting [4], 137 nM.

“UUUGAGAUAACAGAUACCAGCGUGUUAUAAAACAUGAGGAUCACCCAUGUAGUGAUCAAGCGCCCUUGGCAGCUGGUAUUUUAGG”: the “apparent Kd” value by setting is: under setting [3], 95.2 nM; under setting [4], 210 nM.

As for “UUUGCACAUGAGGAUCACCCAUGUACAGAUACCAGCCUCAUCUACGGCCCUUGGCAGCUGAGACAAUGGUGACGUGAUGGGCUUU”, the “apparent Kd” value by setting is: under setting [1], 11.3 nM; under setting [2], 16.2 nM.

Turning to “GGUGGGACUUGUGAUACCAGCCCAGUUCUAAUCGAACUGCACAUGAGGAUCACCCAUGUCGGCCCUUGGCAGCAUGAGUAUUUAU”, the “apparent Kd” value by setting is: under setting [3], 322 nM; under setting [4], 19.3 nM.

On to “UCUUUCUAUGUAGAUACCAGCAUGUUAUAUUUCUAAUGACAUGAGGAUCACCCAUGUAAAUGCCCUUGGCAGCUACAUUUUCUUU”, for which the “apparent Kd” value is 23.1 nM under setting [3] and 16 nM under setting [4].

For “CUGCCAUGCAGAGAUACCAGUGCGCUCAGCACAUGAGGAUCACCCAUGUCGGCUGCCGAUCACCCUUGGCAGCUCUGCAUGGCAG”, the “apparent Kd” value is, setting by setting: under setting [3], 11.4 nM; under setting [4], 9.11 nM.

Take “GGUGAUCCGUGCUGCCGGAUCAUCGGUGAUACCAGCAUCGAAAGAUGCCCUUGGCAGCACCAACAUGAGGAUCACCCAUGUAAUA”: the “apparent Kd” value reads like this: under setting [3], 206 nM; under setting [4], 73.4 nM.

With “CAUACUUUAGUAUGACGUGUGGGCAGUGAUACCAGAUACGAAAGUAUCCCUUGGCAGCACAACAUGAGGAUCACCCAUGUAAUUA”, the “apparent Kd” value came to 20.5 nM under setting [3] and 31.3 nM under setting [4].

With “ACAUGAGGAUCACCCAUGUCACGGCACGAUACCAGCUGAUCCGGUGGCCCUUGGCAGCGUGACGUUUGGUCCCGCGGAUGACACG”, the “apparent Kd” value stood at 134 nM under setting [3] and 43 nM under setting [4].

On to “GCCAGACAUGAGGAUCACCCAUGUAGCGAUACCAGCUCUGUUGUGAGCCCUUGGCAGCGCACUGGCAUCGUAGGUGAUCCAAUAA”, for which the “apparent Kd” value stood at 75.2 nM under setting [3] and 187 nM under setting [4].

Consider “UUACAUGAGGAUCACCCAUGUCAUAAUGAUACCAGAUAGUUAAUGAUCCCUUGGCAGCAUAAUACCUAGACAUUUAAGUCAUAGG”, for which the “apparent Kd” value runs as follows: under setting [3], 83.1 nM; under setting [4], 41 nM.

As for “AUCGUACCUGAGGAUACCAGCAUGUGAUCAUAACAUGAGGAUCACCCAUGUAAUCAGUGAUGCCCUUGGCAGCUUGAUCGGUACA”, the “apparent Kd” value worked out at 80.1 nM under setting [3] and 24.9 nM under setting [4].

In the case of “AUCGCACCUGGUGAUACCAGCGUUUGCUCGCGACAUGAGGAUCACCCAUGUGGCCAGUGAUGCCCUUGGCAGCAUGGUCGGUGCA”, the “apparent Kd” value is, setting by setting: under setting [3], 317 nM; under setting [4], 45.4 nM.

For “GCACCAGGUACGGAUACCAGCUGCCAGAGAUACAUGAGGAUCACCCAUGUGACCUGAUUUAGCCCUUGGCAGCUGUACCUGGUGC”, the “apparent Kd” value stood at 466 nM under setting [3] and 35.7 nM under setting [4].

For “AUGUCGUUGAAUACAGCGGCAUGGAGUGAUACCAGAAUGAUCAAAUUCCCUUGGCAGCAUGACAUGAGGAUCACCCAUGUUCGAU”, the “apparent Kd” value stood at 111 nM under setting [3] and 104 nM under setting [4].

For the sequence “CCUGCGUUUCUUUUCUUUCGCAGGAAUGAUACCAGUAGGGAAACCUACCCUUGGCAGCAUGGGACAUGAGGAUCACCCAUGUUUU”, the “apparent Kd” value is, setting by setting: under setting [3], 166 nM; under setting [4], 33.4 nM.

Regarding “AAAUAAAUAACUGAUACCAGUCGGACAACAUGAGGAUCACCCAUGUUCACCCAUGUUGAGGACCCUUGGCAGCAGAAAUAUAAAA”, the “apparent Kd” value by setting is: under setting [1], 92.3 nM; under setting [2], 185 nM.

With “UCGUGGUCCGCAAGGACCGGGAGUUGCGAUACCAGCACGGUAACGUGCCCUUGGCAGCGCACAUGAGGAUCACCCAUGUGGUGUU”, the “apparent Kd” value by setting is: under setting [1], 229 nM; under setting [2], 514 nM.

For “CUCGGUUGAUCCUAGCUGCCGAGAGGUGAUACCAGCAUCGAAAGAUGCCCUUGGCAGCACCAACAUGAGGAUCACCCAUGUAAUA”, the “apparent Kd” value came to 55.1 nM under setting [3] and 483 nM under setting [4].

As to “AUAAGUAAUGUUUCGUGUAUUAUUACAGAUACCAGACUAUCCUAUGUCCCUUGGCAGCUGGAUUACAUGAGGAUCACCCAUGUUG”, the “apparent Kd” value stood at 16.4 nM under setting [1] and 24.9 nM under setting [2].

As to “GAGCUGAUGUAGAGAAUAAAUAUAAGAGAUACCAGUACAGAAAUGUACCCUUGGCAGCUCAACUUUACAUGAGGAUCACCCAUGU”, the “apparent Kd” value by setting is: under setting [1], 13.9 nM; under setting [2], 18.8 nM.

As for “ACCUCACUCUCUGAUACCAGCUAAUAACAUGAGGAUCACCCAUGUCAGACUUGUAUUGAUAGCCCUUGGCAGCAGAGGUAACUGC”, the “apparent Kd” value by setting is: under setting [1], 9.39 nM; under setting [2], 11.3 nM.

As to “CGGUACAUGAGGAUCACCCAUGUGUCGGAUACCAGAGAGCCGUCUCUCCCUUGGCAGCUGGUUUUACAUGAGGAUCACCCAUGUG”, the “apparent Kd” value under setting [1] was 13.6 nM and the “apparent Kd” value under setting [2] turned out to be 20.1 nM.

“GAUGAACUAUUUGAUACCAGACUACAUGAGGAUCACCCAUGUGUGUUAAUUUUUCAGUCAGUCCCUUGGCAGCAAAUAGUUUAUC”: the “apparent Kd” value worked out at 61.2 nM under setting [1] and 146 nM under setting [2].

As to “GGUGGCGUGACGGAUACCAGCCACCGCCGCAAGGCCACAUGAGGAUCACCCAUGUUGGGUGGCCCUUGGCAGCUGUCGUGCGGCG”, the “apparent Kd” value by setting is: under setting [3], 157 nM; under setting [4], 281 nM.

For the sequence “GAGGUCCUGAGAGAUACCAGUGAGGCCACAUGAGGAUCACCCAUGUCCCUCACUCCGGCCCACCCUUGGCAGCUCGGAAGGUAAA”, the “apparent Kd” value runs as follows: under setting [1], 18.1 nM; under setting [2], 119 nM.

With “ACAUGAGGAUCACCCAUGUUCCUCAUUGAUACCAGUGAAUUUAGACGCCCUUGGCAGCGAGUUUUUUUAUAAGAUUUUUUUUUUU”, the “apparent Kd” value reads like this: under setting [1], 626 nM; under setting [2], 1320 nM.

For “AUAAAUAUAACCGAUACCAGCCUUAUACAUGAGGAUCACCCAUGUUAUGCUUCCUUUUUUGGCCCUUGGCAGCGGAAAUGGGUAA”, the “apparent Kd” value is, setting by setting: under setting [3], 81.7 nM; under setting [4], 36.2 nM.

These data come from the EternaBench riboswitch data.
